Tests used:
[1] = system: P. falciparum chloroquine-sensitive (3D7) strain; experiment: In vitro schizonticidal activity, ELISA antiHRPII assay; assay type: cell-based, Plasmodium falciparum; conditions: for IC50: Plasmodium falciparum, 3D7, 72 h, read-out: IC50 (μM) ± SD P.f. 3D7
[2] = system: P. falciparum chloroquine-resistant (W2) strain; experiment: In vitro schizonticidal activity, ELISA antiHRPII assay; assay type: cell-based, Plasmodium falciparum; conditions: for SI (selectivity index) P.f. W2: SI = IC50 WI-26-VA4/IC50 P. falciparum strain W2
How it was run: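 W2 parasites grown in human erythrocytes in RPMI 1640 with human plasma, sorbitol-synchronized, plated at 0.05% parasitemia and 1.5% hematocrit. Triplicate drug dilutions for 72 h, freeze-thaw, anti-HRPII ELISA; IC50 is the mean of three assays. WI-26-VA4 fibroblasts: 1:10 serial dilutions (0.1% DMSO), 48 h, MTT read at 550 nm, triplicate. SI = fibroblast IC50 / W2 IC50.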

[3] = system: human lung fibroblast cell line WI-26-VA4; experiment: In vitro cytotoxicity test, MTT colorimetric assay; assay type: cell-based; conditions: WI26VA4, 48 h, read-out: IC50 (μM) ± SD Wi-26VA4
[4] = system: RKO-AS45-1 human cell line; experiment: Alkaline comet assay; assay type: cell-based; conditions: 17.7 μM vs 2.5 μM
[5] = system: RKO-AS45-1 human cell line; experiment: CBMN; assay type: cell-based; conditions: 2.5 to 17.7 μM
[6] = system: S. typhimurium strain TA100; experiment: Ames/Salmonella mutagenicity assay; assay type: cell-based, Salmonella typhimurium; conditions: with and without metabolic activation (S9), 6.7 to 30.9 μM
How it was run: (§1)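 Microsuspension protocol: overnight cultures (1 × 10^9 cells/mL) concentrated 10× by centrifugation, then exposed to five concentrations (TA100 6.7–30.9 μM; TA98 16.7–77.5 μM), with or without S9, 90 min at 37 °C. Plated in histidine/biotin top agar on minimal glucose agar; his+ revertants counted after 48 h at 37 °C. DMSO negative control; MI = treated/control revertants, MI ≥ 2 mutagenic.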

[7] = system: S. typhimurium strain TA98; experiment: Ames/Salmonella mutagenicity assay; assay type: cell-based, Salmonella typhimurium; conditions: with and without metabolic activation (S9), 16.7 to 77.5 μM
How it was run: as §1

With `CCN(CC)CCCC(C)Nc1ccnc2cc(Cl)ccc12` (stereo not shown) [CQ, chloroquine, reference compound] the IC50 [1] was 0.18 ± 0.05 µM, the “SI (selectivity index) P.f. W2” value [2] was greater than 250 and the IC50 [3] was greater than 100 µM.
In the case of `FCCCCCCCCCCOCCCc1cccnc1` [Compound 7, 3-(3-((10-Fluorodecyl)oxy)propyl)pyridine], the “genotoxic concentration relative to IC50 against P. falciparum” value [4] is reported as “about seven times higher”, the IC50 [1] is reported as 2.3 ± 0.15 µM and the “SI (selectivity index) P.f. 3D7” value ([1]; SI = IC50 WI-26-VA4/IC50 P. falciparum strain 3D7) is reported as 12.2. For the same molecule, the “increase of in vitro antimalarial activity compared to compound 5c” value ([2]; P. falciparum W2) was 5.8 fold, the “SI (selectivity index) P.f. W2” value [2] was 11.2 and the IC50 [3] was 28.2 ± 3.7 µM. The “nuclear division index (NDI)” value [5] was “None of the concentrations assessed affected the nuclear division index (NDI) values”, the frequency of micronuclei ([5]; 3 h exposure) was “altered only at concentrations higher than the IC50” and the “induction of gene mutations (Ames)” value [6] was “not able to induce gene mutations”. For the same molecule, the “induction of gene mutations (Ames)” value [7] was “not able to induce gene mutations”.
